From ChEMBL document CHEMBL2331538, “Identification of inhibitors against interaction between pro-inflammatory sPLA2-IIA protein and integrin αvβ3” (Bioorg Med Chem Lett, 2013)
Activity calls are given as the source filed them. The calls are words filed in the database; no cut-off is given here.

What was measured:
[1] = biological target: T1, Phospholipase A2, membrane associated (Homo sapiens) (UniProt P14555); assay: Inhibition of sPLA2-IIA (unknown origin)-integrin alphaVbeta3 interaction in human K562 cells pretreated for 30 mins to immobilized sPLA2 before adding cells by phosphatase assay relative to BSA; assay type: cell-based
T1 sequence (whole entry): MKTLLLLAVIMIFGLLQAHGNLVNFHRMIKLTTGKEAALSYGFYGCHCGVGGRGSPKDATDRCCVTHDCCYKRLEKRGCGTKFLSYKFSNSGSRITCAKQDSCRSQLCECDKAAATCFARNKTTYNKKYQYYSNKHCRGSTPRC
In short: (§1)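 Wells coated with sPLA2-IIA and blocked with BSA were preincubated with compound (10 to 500 μM) for 30 min. Integrin αvβ3-transfected K562 erythroleukemia cells were then added for 1 h at 37 °C, and bound cells were quantified by phosphatase assay. IC50 and maximum inhibition were derived from dose-response experiments.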

[2] = biological target: T2, Phospholipase A2, membrane associated (Homo sapiens, UniProt P14555); assay: Inhibition of sPLA2-IIA (unknown origin)-integrin alphaVbeta3 interaction in human K562 cells pretreated for 30 mins to immobilized sPLA2 before adding cells by phosphatase assay; assay type: cell-based; in short: as §1
T2 sequence (P14555 whole entry): T1 sequence (whole entry)

U-937 [3] = assay: Inhibition of sPLA2-IIA R47E/R100E mutant (unknown origin)-induced migration of human U937 cells after 20 hrs by chemotaxis assay; assay type: cell-based
[4] = biological target: T1, Phospholipase A2, membrane associated (Homo sapiens); assay: Inhibition of sPLA2-IIA (unknown origin)-integrin alphaVbeta3 interaction in human K562 cells pretreated at 200 uM for 30 mins to immobilized sPLA2 before adding cells by phosphatase assay; assay type: cell-based
In short: (§2)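 Specificity adhesion assay using αvβ3-transfected K562 cells. Wells were coated with either ADAM15 or sPLA2-IIA and blocked with BSA. Compound was used at 200 μM. Adherent cells were quantified by phosphatase assay. Means ± S.E., n=3.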

[5] = biological target: T1, Phospholipase A2, membrane associated (Homo sapiens); assay: Inhibition of sPLA2-IIA (unknown origin)-induced migration of human U937 cells after 20 hrs by chemotaxis assay; assay type: cell-based; conditions: U-937
In short: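 Modified Boyden chamber (Transwell) chemotaxis assay. The lower chamber held sPLA2-IIA (40 ng/ml) with compound (4 to 16 μM), and U937 monocytic cells were placed in the upper chamber for 20 h at 37 °C. Migrated cells were counted. Means ± SE, n=4.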

[6] = biological target: T3, Disintegrin and metalloproteinase domain-containing protein 15 (Homo sapiens) (UniProt Q13444); assay: Inhibition of ADAM15 (unknown origin)-integrin alphaVbeta3 interaction in human K562 cells pretreated at 200 uM for 30 mins to immobilized sPLA2 before adding cells by phosphatase assay; assay type: cell-based; in short: as §2
T3 sequence (whole entry): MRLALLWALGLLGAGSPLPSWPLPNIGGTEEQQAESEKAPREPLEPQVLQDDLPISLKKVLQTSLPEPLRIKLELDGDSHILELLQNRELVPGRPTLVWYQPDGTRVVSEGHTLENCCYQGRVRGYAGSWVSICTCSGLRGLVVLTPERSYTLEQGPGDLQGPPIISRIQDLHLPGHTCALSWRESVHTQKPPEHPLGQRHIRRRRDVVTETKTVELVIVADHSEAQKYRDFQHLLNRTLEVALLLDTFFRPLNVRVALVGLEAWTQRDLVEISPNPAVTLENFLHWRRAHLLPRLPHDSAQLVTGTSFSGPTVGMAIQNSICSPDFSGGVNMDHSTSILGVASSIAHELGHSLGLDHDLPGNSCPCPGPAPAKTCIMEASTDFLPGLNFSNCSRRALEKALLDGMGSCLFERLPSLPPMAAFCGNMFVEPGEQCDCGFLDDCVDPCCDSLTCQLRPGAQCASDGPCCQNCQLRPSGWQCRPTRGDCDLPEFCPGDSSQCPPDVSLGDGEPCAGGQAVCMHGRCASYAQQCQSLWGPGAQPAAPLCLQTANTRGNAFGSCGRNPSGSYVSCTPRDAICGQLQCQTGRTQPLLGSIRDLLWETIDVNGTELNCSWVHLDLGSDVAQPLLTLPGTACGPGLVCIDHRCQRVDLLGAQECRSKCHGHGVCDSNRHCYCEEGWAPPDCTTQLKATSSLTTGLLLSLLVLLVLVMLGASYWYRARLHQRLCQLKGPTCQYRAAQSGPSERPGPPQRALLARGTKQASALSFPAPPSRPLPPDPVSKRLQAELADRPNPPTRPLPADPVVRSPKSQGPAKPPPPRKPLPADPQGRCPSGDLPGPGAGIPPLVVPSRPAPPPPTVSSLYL

U-937 [7] = assay: Inhibition of sPLA2-IIA (unknown origin)-induced migration of human U937 cells after 20 hrs by chemotaxis assay

SMILES	Imax [1]	further results
Cc1nc(NC(=O)c2ccccc2)sc1-c1cc(C(=O)NCC(=O)N[C@H](CCCNC(=N)N)C(=O)NCC(=O)N[C@H](CC(=O)O)C(=O)O)[nH]n1	87%	–
C[C@H](NC(=O)[C@@H](CCCNC(=N)N)NC(=O)[C@@H](CC(N)=O)NC(=O)[C@@H](CCCNC(=N)N)NC(=O)[C@@H](Cc1ccccc1)NC(=O)c1ccc2nn3c(c2c1)OCc1cc(Cl)ccc1-3)C(=O)N[C@@H](Cc1ccc(O)cc1)C(=O)O	71%	IC50 [2]: 85 µM
Cc1nc(NC(=O)c2ccccc2)sc1-c1cc(C(=O)NCC(=O)N[C@H](CCCN=C(N)N)C(=O)NCC(=O)N[C@H](CC(=O)O)C(=O)O)[nH]n1	–	IC50 [2]: 155 µM
Cc1nc(NC(=O)c2ccccc2)sc1-c1cc(C(=O)N[C@@H](C)C(=O)N[C@@H](Cc2c[nH]c3ccccc23)C(=O)N[C@H](CC(=O)O)C(=O)O)[nH]n1	inactive	–
C[C@H](NC(=O)[C@H](CCCCN)NC(=O)[C@H](Cc1ccc(O)cc1)NC(=O)[C@H](Cc1cnc[nH]1)NC(=O)c1cnccn1)C(=O)N[C@H](CC(N)=O)C(=O)N[C@H](C(=O)O)[C@@H](C)O	< 30%	–
CC(C)[C@H](NC(=O)CC1NC(=O)NC1=O)C(=O)N[C@H](CC(N)=O)C(=O)N[C@@H](Cc1c[nH]c2ccccc12)C(=O)N1CCC[C@H]1C(=O)N[C@@H](CCC(N)=O)C(=O)N[C@@H](CCC(N)=O)C(=O)O (stereo partly specified)	< 30%	–
Cc1nc(NC(=O)c2ccccc2)sc1-c1cc(C(=O)NCC(=O)N[C@H](CCCNC(=N)N)C(=O)NCC(=O)O)[nH]n1	81%	–
N=C(N)NCCC[C@@H](NC(=O)CN)C(=O)NCC(=O)N[C@H](CC(=O)O)C(=O)N[C@H](CC(=O)O)C(=O)N[C@H](CC(=O)O)C(=O)O	inactive	–
Cc1nc(NC(=O)c2ccccc2)sc1-c1cc(C(=O)NCC(=O)N[C@H](CCCNC(=N)N)C(=O)NCC(=O)N[C@H](CC(=O)O)C(=O)N[C@H](CC(=O)O)C(=O)O)[nH]n1	inactive	–
CC[C@H](C)[C@H](NC(=O)[C@@H](CC(=O)O)NC(=O)[C@H](Cc1c[nH]c2ccccc12)NC(=O)[C@H](C)NC(=O)c1cc(-c2sc(NC(=O)c3ccccc3)nc2C)n[nH]1)C(=O)O	85%	inhibition (U-937 [3]): inactive; inhibition [4]: Active; IC50 [2]: 20 µM; inhibition [5]: Dose-dependent effect; inhibition [6]: inactive
Cc1nc(NC(=O)c2ccccc2)sc1-c1cc(C(=O)NCC(=O)N[C@H](CCCN=C(N)N)C(=O)O)[nH]n1	–	IC50 [2]: 262 µM
Cc1nc(NC(=O)c2ccccc2)sc1-c1cc(C(=O)NCC(=O)N[C@H](CCCNC(=N)N)C(=O)NCC(=O)N[C@H](CC(=O)O)C(=O)N[C@H](CC(=O)O)C(=O)N[C@H](CC(=O)O)C(=O)O)[nH]n1	93%	inhibition [4]: Active; inhibition (U-937 [7]): inactive; inhibition [6]: inactive
CC(C)[C@H](NC(=O)[C@@H]1CCCN1C(=O)[C@@H](CC(N)=O)NC(=O)[C@@H](CCCNC(=N)N)NC(=O)[C@H](CCCCN)NC(=O)[C@H](Cc1c[nH]c2ccccc12)NC(=O)c1csc(-c2ccccn2)n1)C(=O)O	< 30%	–
Cc1nc(NC(=O)c2ccccc2)sc1-c1cc(C(=O)N[C@@H](C)C(=O)O)[nH]n1	inactive	–
N=C(N)NCCC[C@@H](NC(=O)c1csc(-c2ccccn2)n1)C(=O)N[C@@H](Cc1c[nH]c2ccccc12)C(=O)N[C@@H](CCC(=O)O)C(=O)N[C@H](Cc1ccccc1)C(=O)O	< 30%	–
Cc1nc(NC(=O)c2ccccc2)sc1-c1cc(C(=O)NCC(=O)N[C@H](CCCNC(=N)N)C(=O)O)[nH]n1	77%	–
Cc1nc(NC(=O)c2ccccc2)sc1-c1cc(C(=O)N[C@@H](C)C(=O)N[C@@H](Cc2c[nH]c3ccccc23)C(=O)O)[nH]n1	inactive	–
Cc1nc(NC(=O)c2ccccc2)sc1-c1cc(C(=O)NCC(=O)N[C@H](CCCN=C(N)N)C(=O)NCC(=O)N[C@H](CC(=O)O)C(=O)N[C@H](CC(=O)O)C(=O)N[C@H](CC(=O)O)C(=O)O)[nH]n1	–	IC50 [2]: 71 µM
Cc1nc(NC(=O)c2ccccc2)sc1-c1cc(C(=O)O)[nH]n1	inactive	–
Cc1nc(NC(=O)c2ccccc2)sc1-c1cc(C(=O)NCC(=O)N[C@H](CCCN=C(N)N)C(=O)NCC(=O)O)[nH]n1	–	IC50 [2]: 217 µM
CC[C@H](C)[C@H](NC(=O)[C@@H](CC(=O)O)NC(=O)[C@H](Cc1c[nH]c2ccccc12)NC(=O)[C@H](C)N)C(=O)O	inactive	–
Cc1nc(NC(=O)c2ccccc2)sc1-c1cc(C(=O)NCC(=O)O)[nH]n1	98%	–
